As usually defined, the IC50 is the point on the concentration scale where inhibition reaches its midpoint. Read a low IC50 as greater potency in that assay.

In one assay the test system is Bcap37. Nature of the assay: Growth inhibition of human Bcap37 cells after 72 hrs by MTT assay. In kind it is functional, cell-based. In short, it runs like this: (§1)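 Cell lines were grown in RPMI 1640 with 10% fetal bovine serum and plated at 2 × 10³ cells/well. Compounds were taken up in DMSO, diluted in medium, and applied over a 1–100 range for 72 h, with 0.1% DMSO as control. MTT formazan was read at 595 nm. IC50 came from the dose–response curve, from three separate experiments each run in triplicate.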
In general terms: Formazan colour is commonly taken as a measure of viable cells.

Another assay deals with PC-3. The assay is described as follows: Growth inhibition of human PC3 cells after 72 hrs by MTT assay. In kind it is functional, cell-based. In short, it runs like this: as §1
The subject of the next assay is A-431. Nature of the assay: Growth inhibition of human A431 cells after 72 hrs by MTT assay. Type of assay: functional, cell-based. In short, it runs like this: as §1
The subject of another assay is BGC-823. The assay is described as follows: Growth inhibition of human BGC823 cells after 72 hrs by MTT assay. Type of assay: functional, cell-based. In short, it runs like this: as §1
For assay [1], the target named is Mitogen-activated protein kinase 3 (Homo sapiens) (UniProt P27361). Nature of the assay: Inhibition of EGF-induced ERK1 phosphorylation in PC3 cells at 20 uM after 60 mins. The settings on record: PC-3. Type of assay: cell-based. In short, it runs like this: (§2)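 PC3 cells were grown in RPMI 1640 with 10% FBS at 37 °C for 36–48 h, then serum-starved for 24 h. They were pretreated with compound at 20 for 60 min, then stimulated with EGF for 10 min and quenched on ice. Lysates were immunoblotted with anti-phospho-ERK1/2 monoclonal antibody overnight at 4 °C, then secondary antibody for 2–3 h at 25 °C, with ECL detection.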
Sequence of Mitogen-activated protein kinase 3 (Homo sapiens) (P27361 whole entry): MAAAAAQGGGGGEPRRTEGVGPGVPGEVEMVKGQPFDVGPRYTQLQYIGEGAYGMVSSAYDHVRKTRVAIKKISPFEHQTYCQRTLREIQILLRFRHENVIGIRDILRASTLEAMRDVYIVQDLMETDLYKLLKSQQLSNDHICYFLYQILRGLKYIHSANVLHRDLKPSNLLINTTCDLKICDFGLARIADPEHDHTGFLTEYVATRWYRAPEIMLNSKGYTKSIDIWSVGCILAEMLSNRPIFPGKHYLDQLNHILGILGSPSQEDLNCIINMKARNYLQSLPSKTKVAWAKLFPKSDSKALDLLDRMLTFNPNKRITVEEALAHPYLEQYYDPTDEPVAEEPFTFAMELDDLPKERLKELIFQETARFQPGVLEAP

Assay [2] deals with Mitogen-activated protein kinase 1 (Homo sapiens) (UniProt P28482). The assay is described as follows: Inhibition of EGF-induced ERK2 phosphorylation in PC3 cells at 20 uM after 60 mins. In kind it is cell-based. The settings on record: PC-3. In short, it runs like this: as §2
Sequence of Mitogen-activated protein kinase 1 (Homo sapiens) (P28482 whole entry): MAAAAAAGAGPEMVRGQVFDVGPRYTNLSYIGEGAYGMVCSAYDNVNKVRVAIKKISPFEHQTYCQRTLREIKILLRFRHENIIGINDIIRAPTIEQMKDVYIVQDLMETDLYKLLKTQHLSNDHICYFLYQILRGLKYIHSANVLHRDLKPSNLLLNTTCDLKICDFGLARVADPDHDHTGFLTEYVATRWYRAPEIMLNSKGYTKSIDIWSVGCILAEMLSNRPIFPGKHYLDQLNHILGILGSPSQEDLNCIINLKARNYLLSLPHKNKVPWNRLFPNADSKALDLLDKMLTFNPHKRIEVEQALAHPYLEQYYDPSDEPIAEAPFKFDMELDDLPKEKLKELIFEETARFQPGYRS

Active and inactive are the calls of the source. The rule behind the calls is not given here.

Regarding `COc1cc(Nc2ncnc3c(OC)c(OC)c(OC)cc23)cc(OC)c1OC`, the IC50 in the assay on Bcap37 (Homo sapiens, Bcap37, 72 h) was found to be 76.5 µM; in the assay on PC-3 (Homo sapiens, PC-3, 72 h), 30 µM; in the assay with A-431 (Homo sapiens, A-431, 72 h), 65.4 µM; in the assay with BGC-823 (Homo sapiens, BGC-823, 72 h), 23.1 µM.

Consider `COc1cc2c(Nc3ccccc3[N+](=O)[O-])ncnc2c(OC)c1OC`, for which the IC50 in the assay with Bcap37 (Homo sapiens, Bcap37, 72 h) worked out at 29.9 µM; with PC-3 (Homo sapiens, PC-3, 72 h) it was 31.2 µM; with A-431 (Homo sapiens, A-431, 72 h), 31 µM; in the assay on BGC-823 (Homo sapiens, BGC-823, 72 h) it was 21 µM.

As for `COc1cc2c(Nc3ccc([N+](=O)[O-])cc3)ncnc2c(OC)c1OC`, the IC50 in the assay with Bcap37 (Homo sapiens, Bcap37, 72 h) worked out at 28.9 µM; in the assay on PC-3 (Homo sapiens, PC-3, 72 h) it was 25.5 µM; in the assay on A-431 (Homo sapiens, A-431, 72 h), 45.2 µM; with BGC-823 (Homo sapiens, BGC-823, 72 h), 32.2 µM.

In the case of `COc1cc2ncnc(Nc3cccc(Br)c3)c2cc1OC`, the IC50 in the assay with Bcap37 (Homo sapiens, Bcap37, 72 h) turned out to be 13.7 µM; in the assay with PC-3 (Homo sapiens, PC-3, 72 h), 8.9 µM; with BGC-823 (Homo sapiens, BGC-823, 72 h), 16.8 µM. Further, the outcome in assay [1] and in assay [2] was Active.

For the compound `COc1cc2c(Nc3cccc(Br)c3)ncnc2c(OC)c1OC` [listing 1 of 2 here], the IC50 in the assay with Bcap37 (bcap37) was 21 µM; in the assay with PC-3 (pc-3) it was 12.6 µM; in the assay on A-431 (a-431) it was 11 µM; with BGC-823 (bgc-823) it was 12.1 µM.

As for `COc1cc2c(Nc3ccccc3F)ncnc2c(OC)c1OC`, the IC50 with Bcap37 (Homo sapiens, Bcap37, 72 h) is 63.2 µM; in the assay with PC-3 (Homo sapiens, PC-3, 72 h) it was 18.8 µM; with A-431 (Homo sapiens, A-431, 72 h), 72.1 µM; in the assay with BGC-823 (Homo sapiens, BGC-823, 72 h), 36.7 µM.

For `COc1cc2c(Nc3ccc(Br)cc3Cl)ncnc2c(OC)c1OC`, the IC50 with Bcap37 (Homo sapiens, Bcap37, 72 h) is 89 µM; with PC-3 (Homo sapiens, PC-3, 72 h) it was 21 µM; in the assay on A-431 (Homo sapiens, A-431, 72 h) it was 51.5 µM; in the assay on BGC-823 (Homo sapiens, BGC-823, 72 h), 31 µM.

Regarding `COc1cc2c(N[C@@H](C)c3ccccc3)ncnc2c(OC)c1OC`, the IC50 was determined as 12.9 µM in the assay with Bcap37 (Homo sapiens, Bcap37, 72 h); 10 µM in the assay with PC-3 (Homo sapiens, PC-3, 72 h); 12 µM in the assay with A-431 (Homo sapiens, A-431, 72 h); 11.9 µM in the assay on BGC-823 (Homo sapiens, BGC-823, 72 h).

Regarding `COc1cc2c(=NCc3ccccc3)[nH]cnc2c(OC)c1OC`, the IC50 was 65.4 µM in the assay with Bcap37 (Homo sapiens, Bcap37, 72 h); 36.7 µM in the assay with PC-3 (Homo sapiens, PC-3, 72 h); 21.2 µM in the assay with A-431 (Homo sapiens, A-431, 72 h); 37.7 µM in the assay with BGC-823 (Homo sapiens, BGC-823, 72 h).

Take `COc1cc2c(Nc3ccc(F)cc3)ncnc2c(OC)c1OC`: the IC50 with Bcap37 (Homo sapiens, Bcap37, 72 h) was found to be 28.7 µM; with PC-3 (Homo sapiens, PC-3, 72 h) it was 24.5 µM; in the assay with A-431 (Homo sapiens, A-431, 72 h), 29 µM; in the assay with BGC-823 (Homo sapiens, BGC-823, 72 h) it was 39.6 µM.

Take `COc1cc2c(Nc3cccc(Cl)c3)ncnc2c(OC)c1OC`: the IC50 came to 21 µM in the assay on Bcap37 (Homo sapiens, Bcap37, 72 h); 19 µM in the assay with PC-3 (Homo sapiens, PC-3, 72 h); 32.1 µM in the assay on A-431 (Homo sapiens, A-431, 72 h); 19 µM with BGC-823 (Homo sapiens, BGC-823, 72 h).

Take `COc1cc2c(N[C@H](C)c3ccccc3)ncnc2c(OC)c1OC`: the IC50 in the assay on Bcap37 (Homo sapiens, Bcap37, 72 h) was found to be 23.2 µM; in the assay with PC-3 (Homo sapiens, PC-3, 72 h) it was 18.8 µM; with A-431 (Homo sapiens, A-431, 72 h), 21 µM; in the assay with BGC-823 (Homo sapiens, BGC-823, 72 h) it was 12 µM.

Turning to `COc1cc2c(Nc3cccc(F)c3)ncnc2c(OC)c1OC` [listing 1 of 2 here], the half-maximal inhibitory concentration (IC50) with Bcap37 (bcap37) was 22.1 µM; with PC-3 (pc-3) it was 25.3 µM; with BGC-823 (bgc-823), 28.9 µM.

As for `COc1cc2c(Nc3cccc([N+](=O)[O-])c3)ncnc2c(OC)c1OC`, the IC50 in the assay with Bcap37 (Homo sapiens, Bcap37, 72 h) was found to be 31.1 µM; with PC-3 (Homo sapiens, PC-3, 72 h), 24.4 µM; with A-431 (Homo sapiens, A-431, 72 h), 37.7 µM; in the assay with BGC-823 (Homo sapiens, BGC-823, 72 h), 39 µM.

As for `COc1cc2c(Nc3ccc(Br)cc3)ncnc2c(OC)c1OC`, the IC50 turned out to be 31.2 µM in the assay on Bcap37 (Homo sapiens, Bcap37, 72 h); 23.4 µM in the assay on PC-3 (Homo sapiens, PC-3, 72 h); 42.1 µM with A-431 (Homo sapiens, A-431, 72 h); 23.8 µM in the assay on BGC-823 (Homo sapiens, BGC-823, 72 h).

Regarding `COc1cc2c(Nc3ccc(O)cc3)ncnc2c(OC)c1OC`, the IC50 in the assay on Bcap37 (Homo sapiens, Bcap37, 72 h) turned out to be 45.5 µM; in the assay with PC-3 (Homo sapiens, PC-3, 72 h) it was 20.1 µM; with A-431 (Homo sapiens, A-431, 72 h) it was 22.2 µM; with BGC-823 (Homo sapiens, BGC-823, 72 h), 35.4 µM.

Regarding `COc1cc2c(Nc3cccc(F)c3)ncnc2c(OC)c1OC` [listing 2 of 2 here], the IC50 in the assay with Bcap37 (Homo sapiens, Bcap37, 72 h) is 21 µM; with PC-3 (Homo sapiens, PC-3, 72 h), 35.6 µM; in the assay on A-431 (Homo sapiens, A-431, 72 h), 29.7 µM; in the assay on BGC-823 (Homo sapiens, BGC-823, 72 h), 29.9 µM.

Consider `COc1cc2c(cc1Nc1ncnc3c(OC)c(OC)c(OC)cc13)oc1ccccc12`, for which the IC50 in the assay on Bcap37 (Homo sapiens, Bcap37, 72 h) was 8.1 µM; in the assay on PC-3 (Homo sapiens, PC-3, 72 h), 9.8 µM; with A-431 (Homo sapiens, A-431, 72 h), 9 µM; in the assay with BGC-823 (Homo sapiens, BGC-823, 72 h), 9.9 µM.

Regarding `COc1cc2c(Nc3cccc(Br)c3)ncnc2c(OC)c1OC` [listing 2 of 2 here], the IC50 with Bcap37 (Homo sapiens, Bcap37, 72 h) was found to be 12.3 µM; with PC-3 (Homo sapiens, PC-3, 72 h), 8.9 µM; in the assay with A-431 (Homo sapiens, A-431, 72 h) it was 7.6 µM; with BGC-823 (bgc-823), 5.8 µM.

`COc1cc2c(Nc3ccc(Cl)cc3)ncnc2c(OC)c1OC`: the IC50 with Bcap37 (Homo sapiens, Bcap37, 72 h) was determined as 52.2 µM; in the assay with PC-3 (Homo sapiens, PC-3, 72 h), 31 µM; with A-431 (Homo sapiens, A-431, 72 h), 19 µM; in the assay on BGC-823 (Homo sapiens, BGC-823, 72 h) it was 34.4 µM.

Values taken from ChEMBL document CHEMBL1143761, “Synthesis and bioactivities of 6,7,8-trimethoxy-N-aryl-4-aminoquinazoline derivatives” (Bioorg Med Chem, 2007).
